Source: ChEMBL document CHEMBL4513216, “Probing the Open Global Health Chemical Diversity Library for Multistage-Active Starting Points for Next-Generation Antimalarials” (ACS Infect Dis, 2020)

Test: Toxicity liver stage against HepG2, at 10uM
Type: cell-based
Set-up: test concentration 10 uM, cell line HepG2-A16-CD81EGFP
Details: human, HepG2-A16-CD81EGFP cells; read-out: INHIBITION
Procedure, shortened: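 Uninfected HepG2-A16-CD81EGFP cells, 3 × 10^3 per well, 1536-well, plated on prespotted compound at 10 μM final, parasite-free screening media added to match infected plates; puromycin 10 μM positive, DMSO 0.5% negative; run in parallel with 48 h PbLuc assay at 37 °C, 5% CO2; viability by CellTiter-Glo luminescence, normalized to controls.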
With `CCOn1c(SC(C)C)nc2ccccc2c1=O` the cytotoxicity at 10 µM was -5.36%. With `Cc1ccc2c(c1)nc1n2[C@@H](CNC(=O)c2ccccn2)COC1` the cytotoxicity at 10 µM was 7.82%. `O=C(c1ccno1)N1C[C@@H](F)[C@@H](OCc2nc3ccccc3o2)C1` gave a cytotoxicity at 10 µM of 7.61%. `O=C(CCc1nnc2ccccn2c1=O)NCc1ccc2c(c1)OCO2` showed a cytotoxicity at 10 µM of -0.403%. Compound `O=C(c1cc2c(Cl)cccc2[nH]1)N1CCN(CCc2ccccn2)CC1` has a cytotoxicity at 10 µM of 3.07%. With `O=C(NCCN1CCC(c2cccs2)CC1)c1ccc(F)cc1Cl` the cytotoxicity at 10 µM was -2.83%. `COCCNC(=O)NC1(c2nc(-c3ccncc3)no2)CCCCC1` gave a cytotoxicity at 10 µM of -2.46%. In the case of `Cc1ccc(CN2CCC3(CCN(S(=O)(=O)c4ccccc4)C3)C2)o1` (stereo not given), the cytotoxicity at 10 µM is reported as -0.00736%. For `CN(C)S(=O)(=O)N1C[C@@H](OCc2ccccn2)[C@H]2OCCC[C@H]21`, the cytotoxicity at 10 µM was 10.7%. `O=C(O)c1ccc2c(CN3CCOCC3)c[nH]c2c1` gave a cytotoxicity at 10 µM of 4.91%. `CC1(C(=O)N2CCOCC2)CN(C2CCCCC2)CCO1` (stereo not given) gave a cytotoxicity at 10 µM of -22.3%. `Cc1nc(Nc2ncccn2)cc(C2CCCN2CC(C)C)n1` (stereo not given) gave a cytotoxicity at 10 µM of 7.02%. Work on `O=c1c(Cc2ccccc2)c(O)ccn1CCc1ccccc1` yielded a cytotoxicity at 10 µM of 10.3%. Work on `CC(C)c1noc(C[S+]([O-])CC(=O)Nc2cc(F)ccc2F)n1` (stereo not given) yielded a cytotoxicity at 10 µM of 8.15%. Compound `CC(C)(C)c1nc(CN2CCC(N3CCCCC3)CC2)no1` has a cytotoxicity at 10 µM of -0.48%. In the case of `O=C(c1cnc(NCc2cccnc2)c(Cl)c1)N1CCCCC1`, the cytotoxicity at 10 µM is reported as 8.89%. Compound `O=C(CCn1cccn1)NCC(c1cccs1)N1CCOCC1` (stereo not given) has a cytotoxicity at 10 µM of -2.49%. In the case of `Cc1cc(C(=O)CN2C(=O)c3ccccc3CS2(=O)=O)c(C)[nH]1`, the cytotoxicity at 10 µM is reported as 13.5%. Work on `Cc1cc(=O)n(C)cc1NC(=O)Cc1cc(F)ccc1F` yielded a cytotoxicity at 10 µM of -11.4%. Compound `Cc1c(I)cccc1C(=O)NCc1ncc[nH]1` has a cytotoxicity at 10 µM of 17.3%. In the case of `CN(CC(=O)NCC1CCCO1)Cc1nc2c(s1)CCCC2` (stereo not given), the cytotoxicity at 10 µM is reported as 21.6%. `OC(COCc1cccs1)CSc1nnc2ccccn12` (stereo not given) showed a cytotoxicity at 10 µM of 1.66%. `Cc1nnc(N2CCN(C(=O)NC3CC3)CC2)c(C(N)=O)c1C` showed a cytotoxicity at 10 µM of 4.34%. Compound `CCCN1CCCN(S(=O)(=O)c2cnc3onc(C)c3c2)CC1` has a cytotoxicity at 10 µM of 1.71%. With `Cc1ccc(C(CNC(=O)Cc2nc3ncccn3n2)N(C)C)cc1` (stereo not given) the cytotoxicity at 10 µM was -1.64%. Work on `Cc1ccc(C(C)N(C)CCS(=O)(=O)CCC(N)=O)cc1` (stereo not given) yielded a cytotoxicity at 10 µM of -52.5%. `COc1cccc(-c2ccc3nc(C4CCN(C(C)=O)CC4)nn3c2)c1` showed a cytotoxicity at 10 µM of 9.84%. Work on `Cc1nc(CN2CCC3(C2)CN(Cc2ccco2)C3)cs1` yielded a cytotoxicity at 10 µM of -106%. For `Cc1occc1C(=O)N1CCCC2(CCN(c3ccsc3)C2=O)C1` (stereo not given), the cytotoxicity at 10 µM was -70.7%. For `CCOCC1CN(C(=O)c2cscn2)Cc2cnn(CC3CC3)c21` (stereo not given), the cytotoxicity at 10 µM was -69.4%. In the case of `Cc1cnc(C(=O)N2CCC3(CC2)CN(c2ccccn2)CCO3)cn1`, the cytotoxicity at 10 µM is reported as -80.2%. Compound `CC(C)S(=O)(=O)NCc1cccnc1Oc1ccc(F)cc1F` has a cytotoxicity at 10 µM of 5.98%. In the case of `CC(C)=CCN1CCC2(CC1)c1ccccc1[C@@H](N1CCSCC1)[C@@H]2O`, the cytotoxicity at 10 µM is reported as 7.25%. Compound `CC(C)C(C(=O)N1CCC2(CC1)CN(C)C(=O)O2)c1ccccc1` (stereo not given) has a cytotoxicity at 10 µM of -53.6%. `Cc1ccc(N2C[C@@H]3CN(C(=O)NC4CCCC4)C[C@]3(C(=O)O)C2)nn1` showed a cytotoxicity at 10 µM of 19.5%. Compound `CCN(CC)C(=O)Cn1cc(C(=O)NCCCc2scnc2C)nn1` has a cytotoxicity at 10 µM of -7.38%. Compound `Cc1ccc(-c2cc(C(=O)NCCCc3csc(N)n3)[nH]n2)s1` has a cytotoxicity at 10 µM of 81.7%. For `COc1ccccc1OC1(C(=O)O)CCN(c2nc(C)cnc2C)CC1`, the cytotoxicity at 10 µM was -13.6%. For `Cc1ccnc(NCCNC(=O)CCNC(=O)c2ccccc2F)c1`, the cytotoxicity at 10 µM was 1.5%. With `Cc1ccc(C#N)c(N2CCCC(c3nccn3Cc3cscn3)C2)n1` (stereo not given) the cytotoxicity at 10 µM was -1.9%. `O=C(c1ccnc(-n2cnnc2)c1)N1CCCC2(CCNC2)C1` (stereo not given) gave a cytotoxicity at 10 µM of -19.1%. With `Cc1cccc(C(C(=O)NCc2nc(-c3ncccn3)no2)N(C)C)c1` (stereo not given) the cytotoxicity at 10 µM was -1.57%. In the case of `CC(=O)NCC1CCC2(CCN(c3ncc(C(C)=O)c(C)n3)CC2)O1` (stereo not given), the cytotoxicity at 10 µM is reported as -0.611%. In the case of `CCCNC(=O)c1ccc(S(=O)(=O)NC2(COC)CCCC2)cc1`, the cytotoxicity at 10 µM is reported as -49.9%. Work on `CCOc1ccc(C(=O)NC2CC2)cc1C` yielded a cytotoxicity at 10 µM of 8%. `CC1Oc2ccc(S(=O)(=O)NCCCn3ccnc3)cc2NC1=O` (stereo not given) gave a cytotoxicity at 10 µM of 7.88%. `Cc1nc(CCCNC(=O)C2CC(=O)N(C3CC3)C2)sc1C` (stereo not given) gave a cytotoxicity at 10 µM of -12.9%. With `CCOCCCNc1nc(O)cc(C2CC(=O)N(C)C2)n1` (stereo not given) the cytotoxicity at 10 µM was 0.873%. Compound `CC(C)Cc1cc(NC(=O)c2n[nH]c3ccccc23)n(C)n1` has a cytotoxicity at 10 µM of -15.9%. `Cc1cnn(C2CN(CC(=O)NCCCc3ccccc3)C2)c1` gave a cytotoxicity at 10 µM of 0.555%. For `Cc1nc(CN2CCCN(CCOc3ccc(C#N)cc3)CC2)no1`, the cytotoxicity at 10 µM was -5.93%. For `CC(NC(=O)NCCN1CCCC1)c1nncn1C` (stereo not given), the cytotoxicity at 10 µM was -5.68%. For `CC(=O)N(Cc1noc(C2CC2)n1)C1CCN(CC2CCOCC2)C1` (stereo not given), the cytotoxicity at 10 µM was 1.29%. Compound `COCCS(=O)(=O)Nc1ccc(-n2cncn2)c(F)c1` has a cytotoxicity at 10 µM of -12.2%. With `NC(=O)C1CCN(C(=O)NCc2cccnc2OCC(F)(F)F)C1` (stereo not given) the cytotoxicity at 10 µM was -11.2%. `CN(C)c1cc2c(nn1)CCN(C(=O)C1Cc3ccccc3O1)C2` (stereo not given) showed a cytotoxicity at 10 µM of -18.5%. With `Cc1cc(C)n(CC2CCCCN2C(=O)c2ccc3c(c2)COC3)n1` (stereo not given) the cytotoxicity at 10 µM was -24.4%. Compound `CCn1ncc2c1CCCC2NCc1ccccc1N1CCOCC1` (stereo not given) has a cytotoxicity at 10 µM of -7.66%. With `Cc1cnn(C2CCCN(C(=O)c3cccc4c3OCO4)C2)c1` (stereo not given) the cytotoxicity at 10 µM was -2.23%. `CCc1nc(CN2CCOC(CN(CC)c3cccnn3)C2)cs1` (stereo not given) gave a cytotoxicity at 10 µM of 3.09%. For `Cn1cc(CN2CCCN(C(=O)c3cn4ccccc4n3)CC2)cn1`, the cytotoxicity at 10 µM was -5.97%. `Cc1cnn(CC(C)NCc2ccc(S(C)(=O)=O)cc2)c1` (stereo not given) gave a cytotoxicity at 10 µM of 4.62%. With `CN(C)C(=O)COC[C@]12COC[C@H]1CN(C1CCCC1)C2` the cytotoxicity at 10 µM was -108%. Work on `COCCN1CCC2(CC1)CC(NC(=O)CC1CC1)c1ccccc1O2` (stereo not given) yielded a cytotoxicity at 10 µM of -1.83%. In the case of `N#Cc1ccc(N2CCCC3(CCC(=O)N3CC3CC3)CC2)nc1` (stereo not given), the cytotoxicity at 10 µM is reported as -125%. In the case of `Cc1ccc(CN2CCO[C@H]3[C@H](OCc4cccnc4)CC[C@@H]32)o1`, the cytotoxicity at 10 µM is reported as 6.22%. For `CS(=O)(=O)N[C@@H]1CN(C(=O)c2cccnc2)[C@@H]2CCCO[C@@H]21`, the cytotoxicity at 10 µM was -81.8%. Compound `c1ccc(O[C@@H]2CC[C@H]3[C@H]2OCCN3CC2CCOCC2)nc1` has a cytotoxicity at 10 µM of -1.02%. Work on `Fc1cnc(N2CCN3C[C@H](Oc4cncnc4)C[C@H]3C2)nc1` yielded a cytotoxicity at 10 µM of -5.38%. With `CNCC(=O)N1CCC(c2ccnc(Nc3ccc(C)cn3)n2)C1` (stereo not given) the cytotoxicity at 10 µM was -2.29%. With `CN(Cc1cn2c(n1)CN(C1CCOCC1)CC2)Cc1ccco1` the cytotoxicity at 10 µM was -64.3%. Compound `Cn1ccc(CN2CCCC23CCN(Cc2cccc(F)c2)CC3)n1` has a cytotoxicity at 10 µM of -103%. With `O=C1[C@H]2CN(Cc3ccccn3)C[C@H]2CN1c1ccsc1` the cytotoxicity at 10 µM was -73.2%. `CN(C)CCN1CCC2(CCN(C(=O)c3ccc(F)cc3)CC2)C1=O` gave a cytotoxicity at 10 µM of -0.00146%. Work on `N#Cc1cccc(CN2CC[C@@H]3CN(c4ncccn4)CCO[C@@H]3C2)c1` yielded a cytotoxicity at 10 µM of -6.51%. In the case of `Cc1nc(CN2CCc3ncnc(C)c3CC2)cs1`, the cytotoxicity at 10 µM is reported as -1.8%. In the case of `Fc1ccc(CN2CCC3(CC2)CCN(c2ncccn2)CC3)cc1`, the cytotoxicity at 10 µM is reported as -73.7%. Compound `O=C(c1ccco1)N1CCCC2(CCN(c3nncs3)C2)C1` (stereo not given) has a cytotoxicity at 10 µM of -97.4%. Compound `CCc1cc(CN2C[C@@H]3CC[C@H]2CN(C2Cc4ccccc4C2)C3)on1` has a cytotoxicity at 10 µM of 0.998%. `Oc1coc2cc(OC[C@@H]3CCCN4CCCC[C@H]34)ccc12` gave a cytotoxicity at 10 µM of 1.96%.
